Measured values taken from PMC7821153 (Chemical Biology & Drug Design, 2020).

Legend:
Type in all cases: cell-based
[1] = Cellular cytotoxicity, ATP-dependent luminescence assay
In short: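 Cytotoxicity measured by ATP-dependent luminescence, with CC50 derived. Values are from three independent experiments (n = 3), and standard deviations are reported.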

[2] = system: WT HIV-1; assay: Single-round infectivity assay, WT RT vector; settings: for EC50: Human immunodeficiency virus 1, read-out: EC50 WT; for TI (therapeutic index): calculated from CC50 and WT EC50
In short: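 Single-round infection with an HIV-1-based vector (pNLNgoMIVR-ΔENV.LUC, Env-deleted, luciferase-carrying) with wild-type RT, used to derive EC50. Therapeutic index is calculated from CC50 (ATP-dependent luminescence assay) and wild-type EC50. Three independent experiments (n = 3), with standard deviations.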

[3] = system: HIV-1 NNRTI-resistant mutant L100I; assay: Single-round infectivity assay, L100I; settings: Human immunodeficiency virus 1, read-out: EC50 L100I
In short: (§1)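 Single-round infection with the HIV-1-based vector pNLNgoMIVR-ΔENV.LUC (Env-deleted, luciferase-carrying) bearing the indicated RT mutation(s), used to derive EC50. The mutant vectors are previously described constructs.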

[4] = system: HIV-1 NNRTI-resistant mutant K103N; assay: Single-round infectivity assay, K103N; settings: Human immunodeficiency virus 1, read-out: EC50 K103N
In short: as §1

[5] = system: HIV-1 NNRTI-resistant mutant E138K; assay: Single-round infectivity assay, E138K; settings: Human immunodeficiency virus 1, read-out: EC50 E138K
In short: as §1

[6] = system: HIV-1 NNRTI-resistant mutant Y181C; assay: Single-round infectivity assay, Y181C; settings: Human immunodeficiency virus 1, read-out: EC50 Y181C
In short: as §1

[7] = system: HIV-1 NNRTI-resistant mutant Y188L; assay: Single-round infectivity assay, Y188L; settings: Human immunodeficiency virus 1, read-out: EC50 Y188L
In short: as §1

[8] = system: HIV-1 NNRTI-resistant mutant H221Y; assay: Single-round infectivity assay, H221Y; settings: Human immunodeficiency virus 1, read-out: EC50 H221Y
In short: as §1

[9] = system: HIV-1 NNRTI-resistant mutant K103N/Y181C; assay: Single-round infectivity assay, K103N/Y181C; settings: Human immunodeficiency virus 1, read-out: EC50 K103N/Y181C
In short: as §1

[10] = system: HIV-1 NNRTI-resistant mutant G190S; assay: Single-round infectivity assay, G190S; settings: read-out: EC50 G190S; single-round infection, n = 3
In short: as §1

[11] = system: HIV-1 NNRTI-resistant mutant M230L; assay: Single-round infectivity assay, M230L; settings: Human immunodeficiency virus 1, read-out: EC50 M230L
In short: as §1

[12] = system: HIV-1 NNRTI-resistant mutant P236L; assay: Single-round infectivity assay, P236L; settings: read-out: EC50 P236L; single-round infection, n = 3
In short: as §1

[13] = system: HIV-1 NNRTI-resistant mutant L100I/K103N; assay: Single-round infectivity assay, L100I/K103N; settings: Human immunodeficiency virus 1, read-out: EC50 L100I/K103N
In short: as §1

[14] = system: HIV-1 NNRTI-resistant mutant K103N/P225H; assay: Single-round infectivity assay, K103N/P225H; settings: Human immunodeficiency virus 1, read-out: EC50 K103N/P225H
In short: as §1

[15] = system: HIV-1 NNRTI-resistant mutant V106A/G190A/F227L; assay: Single-round infectivity assay, V106A/G190A/F227L; settings: Human immunodeficiency virus 1, read-out: EC50 V106A/G190A/F227L
In short: as §1

[16] = system: HIV-1 DOR-resistant mutant L234I; assay: Single-round infectivity assay, L234I; settings: read-out: EC50 L234I; single-round infection, n = 3
In short: as §1

[17] = system: HIV-1 DOR-resistant mutant V106A/F227L/L234I; assay: Single-round infectivity assay, V106A/F227L/L234I; settings: read-out: EC50 V106A/F227L/L234I; single-round infection, n = 3
In short: as §1

[18] = system: HIV-1 RT-resistant mutant D67E; assay: Single-round infectivity assay, D67E; settings: read-out: EC50 D67E; single-round infection, n = 3
In short: as §1

[19] = system: HIV-1 RT-resistant mutant K101E; assay: Single-round infectivity assay, K101E; settings: Human immunodeficiency virus 1, read-out: EC50 K101E
In short: as §1

[20] = system: HIV-1 RT-resistant mutant K101E/M184I; assay: Single-round infectivity assay, K101E/M184I; settings: read-out: EC50 K101E/M184I; single-round infection, n = 3
In short: as §1

[21] = system: HIV-1 RT-resistant mutant K101E/M184V; assay: Single-round infectivity assay, K101E/M184V; settings: read-out: EC50 K101E/M184V; single-round infection, n = 3
In short: as §1

[22] = system: HIV-1 NNRTI-resistant mutant G190A; assay: Single-round infectivity assay, G190A; settings: read-out: EC50 G190A; single-round infection, n = 3
In short: as §1

[23] = system: HIV-1 DOR-resistant mutant V106A/F227L; assay: Single-round infectivity assay, V106A/F227L; settings: read-out: EC50 V106A/F227L; single-round infection, n = 3
In short: as §1

SMILES | CC50 [1] [nM] | EC50 [2] [nM] | TI (therapeutic index) [2] | EC50 [3] [nM] | EC50 [4] [nM] | EC50 [5] [nM] | EC50 [6] [nM] | EC50 [7] [nM] | EC50 [8] [nM] | EC50 [9] [nM] | EC50 [11] [nM] | EC50 [13] [nM] | EC50 [14] [nM] | EC50 [15] [nM] | EC50 [19] [nM] | other results
Cc1cc(/C=C/C#N)cc(C)c1-n1cnc2cnc(Nc3ccc(/C=C/C#N)cc3)nc21 [Compound 13, (E)‐3‐(4‐((9‐(4‐((E)‐2‐cyanovinyl)‐2,6‐dimethylphenyl)‐9H‐purin‐2‐yl)amino)phenyl)acrylonitrile] | > 250000 | 1.4 ± 0.2 | >25,000 | 28.6 ± 7.6 | 9.3 ± 0.7 | 29.1 ± 1.9 | 92.4 ± 10 | 208 ± 12 | 2.6 ± 0.7 | 323 ± 56.7 | 60 ± 0.9 | 252 ± 21.9 | 29.1 ± 1.6 | 4.7 ± 0.9 | 9.7 ± 1.2 | EC50 [10]: 1.2 ± 0.3 nM; EC50 [12]: 1.1 ± 0.05 nM; EC50 [16]: 1.8 ± 0.4 nM; EC50 [17]: 5.4 ± 1.1 nM; EC50 [18]: 9.5 ± 1.8 nM; EC50 [20]: 7 ± 0.6 nM; EC50 [21]: 3.9 ± 0.6 nM
Cc1cc(/C=C/C#N)cc(C)c1Nc1nc(Nc2ccc3cc(C#N)ccc3c2)ncc1N [Compound 7, (E)‐6‐((5‐amino‐4‐((4‐(2‐cyanovinyl)‐2,6‐dimethylphenyl)amino)pyrimidin‐2‐yl)amino)‐2‐naphthonitrile] | 23000 ± 2300 | 2.3 ± 0.3 | 10,000 | 4.5 ± 0.4 | 4 ± 0.8 | 27.6 ± 2.4 | 15.6 ± 2 | 152 ± 21.3 | 2.8 ± 0.2 | 156 ± 12.7 | 21.4 ± 4.2 | 265 ± 5.9 | 25.3 ± 3 | 5.2 ± 1 | 9.9 ± 2 | EC50 [22]: 1.4 ± 0.1 nM; EC50 [12]: 1.2 ± 0.3 nM; EC50 [17]: 3.5 ± 0.2 nM; EC50 [18]: 9.7 ± 1.2 nM; EC50 [20]: 9.4 ± 0.4 nM; EC50 [21]: 3 ± 0.3 nM
Cc1cc(/C=C/C#N)cc(C)c1Nc1nc(Nc2ccc3cc(/C=C/C#N)ccc3c2)ncc1N [Compound 8, (E)‐3‐(4‐((5‐amino‐2‐((6‐((E)‐2‐cyanovinyl)naphthalen‐2‐yl)amino)pyrimidin‐4‐yl)amino)‐3,5‐dimethylphenyl)acrylonitrile] | 10800 ± 700 | 6.8 ± 0.6 | 1,588 | 242 ± 35.4 | 121 ± 9.7 | 534 ± 27.1 | 264 ± 15.9 | 3070 | 18.7 ± 2.5 | 1990 |  |  |  |  |  | 
Cc1cc(/C=C/C#N)cc(C)c1-n1cnc2cnc(Nc3ccc4cc(/C=C/C#N)ccc4c3)nc21 [Compound 11, (E)‐3‐(6‐((9‐(4‐((E)‐2‐cyanovinyl)‐2,6‐dimethylphenyl)‐9H‐purin‐2‐yl)amino)naphthalen‐2‐yl)acrylonitrile] | 17100 ± 800 | 10.2 ± 1.9 | 1,676 | 78 ± 11.7 | 232 ± 22.3 | > 5000 | > 5000 | > 5000 | 17.1 ± 2.1 | > 5000 |  |  |  |  |  | 
Cc1cc(/C=C/C#N)cc(C)c1Nc1ccnc(Nc2ccc(C#N)cc2)n1 [RPV, rilpivirine, reference compound] |  |  | >25,000 | 0.1 ± 0.03 | 1 ± 0.2 | 1 ± 0.1 | 1.4 ± 0.4 | 2.3 ± 0.2 | 1.3 ± 0.1 | 3.5 ± 0.3 | 1.7 | 2.3 ± 0.2 | 0.6 ± 0.2 | 0.5 ± 0.02 | 2.6 ± 1.6 | EC50 [23]: 0.8 ± 0.1 nM
O=C1Nc2ccc(Cl)cc2[C@@](C#CC2CC2)(C(F)(F)F)O1 [EFV, efavirenz, reference compound] | 36400 ± 1600 | 0.9 ± 0.1 | >25,000 | 5.4 ± 0.9 | 35.8 ± 9.1 | 2.5 ± 0.4 | 1.6 ± 0.1 | 76.8 ± 6.5 | 2.2 ± 0.4 | 36 ± 8.4 | 14.3 ± 2 | 488 ± 50 | 50.4 ± 3.1 | 185 ± 19.8 | 11 ± 1.2 | 
Cc1cc(/C=C/C#N)cc(C)c1Nc1ncc(N)c(Nc2c(C)cc(/C=C/C#N)cc2C)n1 [Compound 6, (2E,2′E)‐3,3′‐(((5‐aminopyrimidine‐2,4‐diyl)bis(azanediyl))bis(3,5‐dimethyl‐4,1‐phenylene))diacrylonitrile] | 44900 ± 600 | 27.2 ± 3.3 | 1,651 | 3640 | 75.5 ± 5.6 | 1070 ± 60 | 2760 ± 580 | > 5000 | 79.2 ± 6.4 | > 5000 |  |  |  |  |  | 
Cn1c(Cn2ccc(C(F)(F)F)c(Oc3cc(Cl)cc(C#N)c3)c2=O)n[nH]c1=O [DOR, doravirine, reference compound] |  |  | >25,000 | 1.1 ± 0.2 | 4.5 ± 2.8 | 13.9 ± 2.4 | 2 ± 0.2 | > 100 | 4.6 ± 1.8 | 11.3 ± 5.9 | 51.1 ± 6.5 | 2 ± 0.8 | 25.3 ± 4.5 | > 100 | 0.4 ± 0.04 | 
Cc1cc(/C=C/C#N)cc(C)c1Nc1ncc2ncn(-c3c(C)cc(/C=C/C#N)cc3C)c2n1 [Compound 9, (E)‐3‐(4‐((9‐(4‐((E)‐2‐cyanovinyl)‐2,6‐dimethylphenyl)‐9H‐purin‐2‐yl)amino)‐3,5‐dimethylphenyl)acrylonitrile] | 192000 ± 11000 | 10.4 ± 0.6 | 18,423 | 156 ± 30.6 | 48 ± 4.2 | 150 ± 6.9 | > 5000 | > 5000 | 19.4 ± 2.2 | > 5000 |  |  |  |  |  | 
